The source made the active and inactive calls. No cut-off for these calls is given here.
Columns and labels:
[1] = test system: Plasmodium yoelii nigeriensis; test: Inhibition of heme oxygenase in Plasmodium yoelii nigeriensis isolated from infected mice (Mus musculus) (oral); NI denotes nil inhibition; type: functional, organism-based
In short: (§1)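 Swiss albino mice carried P. yoelii nigeriensis tolerant to CQ up to 120 mg/kg. They received compound orally at 15 mg/kg body wt for 5 days. Parasites were then isolated from blood by density gradient centrifugation and saponin lysis, and enzyme inhibition was measured as percent inhibition.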

[2] = test system: Plasmodium yoelii nigeriensis; test: In Vitro inhibition of Heme Oxygenase in Cell-free parasite Plasmodium yoelii at concentration 100 uM;NI denotes nil inhibition; type: functional
In short: (§2)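 Heme oxygenase activity was measured as bilirubin formation in a post-mitochondrial fraction. The parasite enzyme came from cell-free P. yoelii, isolated from infected blood by density gradient centrifugation and saponin lysis. The host enzyme came from infected liver. Compounds were tested at 10–100 µM and preincubated for 10 min before the reaction was started.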

[3] = test system: Plasmodium yoelii nigeriensis; test: In Vitro inhibition of Heme Oxygenase in Cell-free parasite Plasmodium yoelii at concentration 10 uM;NI denotes nil inhibition; type: functional; in short: as §2
[4] = target: T1, Glutathione S-transferase (Plasmodium yoelii yoelii) (UniProt Q7REH6); test: Inhibition of Glutathione S-transferase in Plasmodium yoelii nigeriensis isolated from infected mice (Mus musculus) (oral); conditions: concentration not given here; in short: as §1
T1 sequence (whole entry): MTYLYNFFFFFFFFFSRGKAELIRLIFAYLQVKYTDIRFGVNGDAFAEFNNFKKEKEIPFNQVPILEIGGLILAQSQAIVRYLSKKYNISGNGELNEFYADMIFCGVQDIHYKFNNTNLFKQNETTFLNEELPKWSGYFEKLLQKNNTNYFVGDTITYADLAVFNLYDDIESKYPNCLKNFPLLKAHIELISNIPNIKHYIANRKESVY

[5] = test system: Plasmodium yoelii nigeriensis; test: In Vitro inhibition of Heme Oxygenase in Cell-free parasite Plasmodium yoelii at concentration 50 uM; NI denotes nil inhibition; type: functional; in short: as §2
[6] = test system: Plasmodium yoelii nigeriensis; test: In Vitro inhibition of Heme Oxygenase in Cell-free parasite Plasmodium yoelii at concentration 100 uM; type: functional; in short: as §2
[7] = test system: Plasmodium yoelii nigeriensis; test: In Vitro inhibition of Heme Oxygenase in Cell-free parasite Plasmodium yoelii at concentration 50 uM; type: functional; in short: as §2
[8] = test system: Plasmodium yoelii nigeriensis; test: In Vitro inhibition of Heme Oxygenase in Cell-free parasite Plasmodium yoelii at concentration 10 uM; type: functional; in short: as §2
[9] = test system: Plasmodium yoelii nigeriensis; test: In Vitro evaluation on percentage inhibition in Heme Oxygenase at concentration 100 (uM) of Cell-free parasite Plasmodium yoelii; type: functional; in short: as §2
[10] = In Vitro evaluation on percentage inhibition in Heme Oxygenase at concentration 100 (uM) of infected host; in short: as §2
[11] = test system: Plasmodium yoelii nigeriensis; test: In Vitro evaluation on percentage inhibition in Heme Oxygenase at concentration 100(uM) of Cell-free parasite Plasmodium yoelii; type: functional; in short: as §2
[12] = In Vitro evaluation on percentage inhibition in Heme Oxygenase at concentration 50(uM) of infected host; in short: as §2
[13] = target: T1, Glutathione S-transferase (Plasmodium yoelii yoelii); test: Inhibition of Glutathione S-transferase in Plasmodium yoelii nigeriensis isolated from infected mice (Mus musculus) (oral); NI denotes nil inhibition; in short: as §1
[14] = test system: Plasmodium yoelii nigeriensis; test: Inhibition of heme oxygenase in Plasmodium yoelii nigeriensis isolated from infected mice (Mus musculus) (oral); NI denotes no inhibition; type: functional, organism-based; in short: as §1
[15] = In Vitro evaluation on percentage inhibition in Heme Oxygenase at concentration 10 (uM)of infected host; in short: as §2

Compound | NI [1] | NI [2] | NI [3] | inhibition [4] [%] | NI [5] | inhibition [6] [%] | inhibition [7] [%] | inhibition [8] [%] | inhibition [9] [%] | inhibition [10] [%] | inhibition [11] [%] | inhibition [12] [%] | NI [13] | NI [14] | inhibition [15] [%]
CCN(CC)CCCN1CC/C(=C\c2ccc3c(c2)OCO3)C1 | No inhibition | No inhibition | No inhibition | 10 | No inhibition | 100 | 100 | 100 |  |  |  |  |  |  | 
CN(C)CCCN1c2ccccc2Sc2ccc(Cl)cc21 |  |  |  |  |  |  | 85 |  | 100 |  |  |  |  |  | 
COc1ccc([C@@H]2Sc3ccccc3N(CCN(C)C)C(=O)[C@@H]2OC(C)=O)cc1 |  |  |  |  |  |  | 12.5 |  |  | 84 | 29 | 41 |  |  | 
CCN(CC)CCCN1CC/C(=C\c2ccccc2)C1 |  |  |  |  |  | 82 | 64 | 52 |  | 65 |  | 65 | No inhibition | inactive | 10

Source: ChEMBL document CHEMBL1133641, “A new class of potential chloroquine-resistance reversal agents for Plasmodia: syntheses and biological evaluation of 1-(3'-diethylaminopropyl)-3-(substituted phenylmethylene)pyrrolidines” (2000)
